Measured values gathered from unrelated publications.
Each line is one published result; the experiments were not run side by side.
Effect on: cell growth or viability

SMILES	cell line	test	conditions	IC50 [µM]
N.N.[Cl][Pt][Cl]	KARPAS-422	ATP luminescence	72 h	7.16
[C-]#[O+].[C-]#[O+].[C-]#[O+].[C-]#[O+].[C-]#[O+].[C-]#[O+].[C-]#[O+].[C-]#[O+].[C-]#[O+].[C-]#[O+].[Mn].[Mn]	HEK293	MTT	48 h	5.44
Cc1ncsc1-c1ccc([C@H](C)NC(=O)[C@@H]2C[C@@H](O)CN2C(=O)[C@@H](c2cc(N3CCC(CN4CCC(OC5CC(Oc6cc(N7C8CCC7CN(c7cc(-c9ccccc9O)nnc7N)C8)ccn6)C5)CC4)CC3)no2)C(C)C)cc1 (some centres unmarked)	HCC515	ATP luminescence	7 days	0.0529
N.N.[Cl][Pt][Cl]	HEK293	MTT	48 h	17.6
CC[C@H](C)[C@H](NC(=O)[C@H](CO)NC(=O)[C@H](CO)NC(=O)[C@H](Cc1ccccc1)NC(=O)CN)C(=O)N[C@@H](Cc1ccccc1)C(=O)N[C@@H](CCCCNC(=N)N)C(=O)NCC(=O)N[C@H](C(=O)N[C@@H](C)C(=O)N[C@@H](CCCCNC(=N)N)C(=O)N[C@@H](Cc1ccccc1)C(=O)N[C@@H](C)C(=O)N[C@@H](CO)C(=O)N[C@@H](CCCCNC(=N)N)C(=O)NCC(=O)N[C@@H](CC(C)C)C(=O)NCC(=O)N[C@@H](CCCCNC(=N)N)C(N)=O)C(C)C	HEK293	MTT	–	> 100
CC(C)C[C@H](NC(=O)[C@H](CO)NC(=O)[C@H](CO)NC(=O)CNC(=O)[C@@H]1CCCN1C(=O)[C@H](Cc1ccc(O)cc1)NC(=O)[C@H](CC(C)C)NC(=O)[C@H](CO)NC(=O)[C@H](CS)NC(=O)[C@H](CC(C)C)NC(=O)[C@@H](N)CC(C)C)C(=O)O	NCI-H1975	MTT	72 h	> 100
CC[C@H](C)[C@H](NC(=O)CN)C(=O)NCC(=O)N[C@@H](C)C(=O)N[C@H](C(=O)N[C@@H](CC(C)C)C(=O)N[C@@H](CCCCN)C(=O)N[C@H](C(=O)N[C@@H](CC(C)C)C(=O)N[C@H](C(=O)N[C@H](C(=O)NCC(=O)N[C@@H](CC(C)C)C(=O)N1CCC[C@H]1C(=O)N[C@@H](C)C(=O)N[C@@H](CC(C)C)C(=O)N[C@H](C(=O)N[C@@H](CO)C(=O)N[C@@H](Cc1c[nH]c2ccccc12)C(=O)N[C@H](C(=O)N[C@@H](CCCCN)C(=O)N[C@@H](CCCNC(=N)N)C(=O)N[C@@H](CCCCN)C(=O)N[C@@H](CCCNC(=N)N)C(=O)N[C@@H](CCC(N)=O)C(=O)N[C@@H](CCC(N)=O)C(N)=O)[C@@H](C)CC)[C@@H](C)CC)[C@@H](C)O)[C@@H](C)O)C(C)C)C(C)C	HEK293	MTT	24 h	4.66
C[C@H](NC(=O)[C@H](Cc1c[nH]c2ccccc12)NC(=O)CNC(=O)[C@H](CCCNC(=N)N)NC(=O)[C@H](Cc1c[nH]c2ccccc12)NC(=O)[C@H](Cc1c[nH]c2ccccc12)NC(=O)[C@H](CO)NC(=O)[C@H](CO)NC(=O)[C@H](Cc1c[nH]c2ccccc12)NC(=O)CN)C(=O)N[C@@H](CCCCN)C(=O)N[C@@H](Cc1c[nH]c2ccccc12)C(=O)N[C@@H](C)C(=O)N[C@@H](CO)C(=O)N[C@@H](CCCCN)C(=O)NCC(=O)N[C@@H](Cc1c[nH]c2ccccc12)C(=O)NCC(=O)N[C@@H](CCCCN)C(N)=O	HEK293	MTT	–	34.1
